{
  "source": "ChEMBL document CHEMBL5303300",
  "about": "“EUbOPEN Chemogenomics Library - Multiplex” (2023)",
  "key": {"Fibroblast": {"tested_on": "Fibroblast", "assay": "Multiplex assay against human fibroblast", "assay_type": "toxicity, cell-based", "settings": "number of replicates 2", "procedure,_shortened": "(§1)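 Tubulin, mitochondrial-mass and membrane-permeability phenotypes are per cents of healthy-nucleus cells. Cells were gated by CellPathfinder machine learning into Hoechst high-intensity objects or normal cells, normal cells into healthy, pyknosed or fragmented nuclei, and pyknosed cells into mitotic or apoptotic. Before that, live cells stained at seeding with Hoechst33342, BioTracker Green Microtubule Cytoskeleton Dye, MitoTracker Red and Annexin V Alexa Fluor 680 were imaged on a CQ1 microscope at 37°C and 5% CO2 after compound addition.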"}, "U2OS": {"tested_on": "U2OS", "assay": "Multiplex assay against U2OS", "assay_type": "toxicity, cell-based", "settings": "human, number of replicates 2", "procedure,_shortened": "as §1"}, "[1]": {"settings": "24 h, 1 µM, compound concentration 1 uM"}, "[2]": {"settings": "24 h, 10 µM, compound concentration 10 uM"}, "[3]": {"settings": "48 h, 1 µM, compound concentration 1 uM"}, "[4]": {"settings": "48 h, 10 µM, compound concentration 10 uM"}, "[5]": {"settings": "12 h, 1 µM, compound concentration 1 uM"}, "[6]": {"settings": "12 h, 10 µM, compound concentration 10 uM"}},
  "note": "“And” between values parts separate entries of the source, which are not always exact repeats. Equal entries are not always repeated.",
  "data": [
    {"molecule": "O=C(Nc1ccc(Cl)c(-c2ccccn2)c1)c1cccc(COc2ccc(Br)cc2CNCCO)c1.O=CO", "values": [
      {"measurement": "Population Membrane Permeable-Phenotype (%)", "setting": "Fibroblast; [1]", "value": "6% and 5%"},
      {"measurement": "Population Mitochondria Different-Phenotype (%)", "setting": "Fibroblast; [1]", "value": "5% and 8%"},
      {"measurement": "Population Mitotic Cells (%)", "setting": "Fibroblast; [1]", "value": "44% and 36%"},
      {"measurement": "Population Normal (%)", "setting": "Fibroblast; [1]", "value": "99% and 100%"},
      {"measurement": "Population Pyknosed Nuclei (%)", "setting": "Fibroblast; [1]", "value": "21% and 30%"},
      {"measurement": "Population Tubulin-Different-Phenotype (%)", "setting": "Fibroblast; [1]", "value": "59% and 61%"},
      {"measurement": "Total Cell Count", "setting": "Fibroblast; [1]", "value": "224 and 146"},
      {"measurement": "Population Apoptotic (%)", "setting": "Fibroblast; [2]", "value": "76% and 81%"},
      {"measurement": "Population Fragmented Nuclei (%)", "setting": "Fibroblast; [2]", "value": "10% and 6%"},
      {"measurement": "Population Healthy Nuclei (%)", "setting": "Fibroblast; [2]", "value": "40% and 46%"},
      {"measurement": "Population Hoechst High Intensity Objects (%)", "setting": "Fibroblast; [2]", "value": "0% and 1%"},
      {"measurement": "Population Mitochondria Different-Phenotype (%)", "setting": "Fibroblast; [2]", "value": "40% and 50%"},
      {"measurement": "Population Mitotic Cells (%)", "setting": "Fibroblast; [2]", "value": "23% and 18%"},
      {"measurement": "Population Normal (%)", "setting": "Fibroblast; [2]", "value": "99% and 98%"},
      {"measurement": "Population Pyknosed Nuclei (%)", "setting": "Fibroblast; [2]", "value": "49% and 47%"},
      {"measurement": "Population Tubulin-Different-Phenotype (%)", "setting": "Fibroblast; [2]", "value": 82, "unit": "%"},
      {"measurement": "Total Cell Count", "setting": "Fibroblast; [2]", "value": "238 and 280"},
      {"measurement": "Population Apoptotic (%)", "setting": "Fibroblast; [3]", "value": "61% and 78%"},
      {"measurement": "Population Fragmented Nuclei (%)", "setting": "Fibroblast; [3]", "value": "9% and 12%"},
      {"measurement": "Population Healthy Nuclei (%)", "setting": "Fibroblast; [3]", "value": "72% and 64%"},
      {"measurement": "Population Hoechst High Intensity Objects (%)", "setting": "Fibroblast; [3]", "value": 1, "unit": "%"},
      {"measurement": "Population Membrane Permeable-Phenotype (%)", "setting": "Fibroblast; [3]", "value": "4% and 5%"},
      {"measurement": "Population Mitochondria Different-Phenotype (%)", "setting": "Fibroblast; [3]", "value": "3% and 8%"},
      {"measurement": "Population Mitotic Cells (%)", "setting": "Fibroblast; [3]", "value": "38% and 21%"},
      {"measurement": "Population Normal (%)", "setting": "Fibroblast; [3]", "value": 98, "unit": "%"},
      {"measurement": "Population Pyknosed Nuclei (%)", "setting": "Fibroblast; [3]", "value": "18% and 22%"},
      {"measurement": "Population Tubulin-Different-Phenotype (%)", "setting": "Fibroblast; [3]", "value": "54% and 42%"},
      {"measurement": "Total Cell Count", "setting": "Fibroblast; [3]", "value": "215 and 165"},
      {"measurement": "Population Apoptotic (%)", "setting": "Fibroblast; [4]", "value": 95, "unit": "%"},
      {"measurement": "Population Fragmented Nuclei (%)", "setting": "Fibroblast; [4]", "value": "9% and 8%"},
      {"measurement": "Population Healthy Nuclei (%)", "setting": "Fibroblast; [4]", "value": "12% and 13%"},
      {"measurement": "Population Hoechst High Intensity Objects (%)", "setting": "Fibroblast; [4]", "value": 0, "unit": "%"},
      {"measurement": "Population Membrane Permeable-Phenotype (%)", "setting": "Fibroblast; [4]", "value": "38% and 27%"},
      {"measurement": "Population Mitochondria Different-Phenotype (%)", "setting": "Fibroblast; [4]", "value": "23% and 41%"},
      {"measurement": "Population Mitotic Cells (%)", "setting": "Fibroblast; [4]", "value": 4, "unit": "%"},
      {"measurement": "Population Normal (%)", "setting": "Fibroblast; [4]", "value": 99, "unit": "%"},
      {"measurement": "Population Pyknosed Nuclei (%)", "setting": "Fibroblast; [4]", "value": "78% and 77%"},
      {"measurement": "Population Tubulin-Different-Phenotype (%)", "setting": "Fibroblast; [4]", "value": "66% and 75%"},
      {"measurement": "Total Cell Count", "setting": "Fibroblast; [4]", "value": "174 and 211"},
      {"measurement": "Population Apoptotic (%)", "setting": "U2OS; [5]", "value": "71% and 88%"},
      {"measurement": "Population Fragmented Nuclei (%)", "setting": "U2OS; [5]", "value": "11% and 3%"},
      {"measurement": "Population Healthy Nuclei (%)", "setting": "U2OS; [5]", "value": "62% and 75%"},
      {"measurement": "Population Hoechst High Intensity Objects (%)", "setting": "U2OS; [5]", "value": 0, "unit": "%"},
      {"measurement": "Population Membrane Permeable-Phenotype (%)", "setting": "U2OS; [5]", "value": "47% and 48%"},
      {"measurement": "Population Mitochondria Different-Phenotype (%)", "setting": "U2OS; [5]", "value": "23% and 66%"},
      {"measurement": "Population Mitotic Cells (%)", "setting": "U2OS; [5]", "value": "28% and 11%"},
      {"measurement": "Population Normal (%)", "setting": "U2OS; [5]", "value": 100, "unit": "%"},
      {"measurement": "Population Pyknosed Nuclei (%)", "setting": "U2OS; [5]", "value": "25% and 20%"},
      {"measurement": "Population Tubulin-Different-Phenotype (%)", "setting": "U2OS; [5]", "value": "82% and 87%"},
      {"measurement": "Population Apoptotic (%)", "setting": "U2OS; [6]", "value": "75% and 64%"},
      {"measurement": "Population Healthy Nuclei (%)", "setting": "U2OS; [6]", "value": "44% and 72%"},
      {"measurement": "Population Hoechst High Intensity Objects (%)", "setting": "U2OS; [6]", "value": 0, "unit": "%"},
      {"measurement": "Population Membrane Permeable-Phenotype (%)", "setting": "U2OS; [6]", "value": "62% and 32%"},
      {"measurement": "Population Mitochondria Different-Phenotype (%)", "setting": "U2OS; [6]", "value": "62% and 57%"},
      {"measurement": "Population Mitotic Cells (%)", "setting": "U2OS; [6]", "value": "25% and 36%"},
      {"measurement": "Population Normal (%)", "setting": "U2OS; [6]", "value": 100, "unit": "%"},
      {"measurement": "Population Pyknosed Nuclei (%)", "setting": "U2OS; [6]", "value": "11% and 16%"},
      {"measurement": "Population Tubulin-Different-Phenotype (%)", "setting": "U2OS; [6]", "value": "100% and 93%"},
      {"measurement": "Population Apoptotic (%)", "setting": "U2OS; [1]", "value": "69% and 82%"},
      {"measurement": "Population Healthy Nuclei (%)", "setting": "U2OS; [1]", "value": "48% and 76%"},
      {"measurement": "Population Hoechst High Intensity Objects (%)", "setting": "U2OS; [1]", "value": 0, "unit": "%"},
      {"measurement": "Population Membrane Permeable-Phenotype (%)", "setting": "U2OS; [1]", "value": "31% and 45%"},
      {"measurement": "Population Mitochondria Different-Phenotype (%)", "setting": "U2OS; [1]", "value": "57% and 69%"},
      {"measurement": "Population Mitotic Cells (%)", "setting": "U2OS; [1]", "value": "30% and 17%"},
      {"measurement": "Population Normal (%)", "setting": "U2OS; [1]", "value": "100% and 99%"},
      {"measurement": "Population Pyknosed Nuclei (%)", "setting": "U2OS; [1]", "value": "33% and 20%"},
      {"measurement": "Population Tubulin-Different-Phenotype (%)", "setting": "U2OS; [1]", "value": "100% and 84%"},
      {"measurement": "Population Apoptotic (%)", "setting": "U2OS; [2]", "value": "100% and 71%"},
      {"measurement": "Population Healthy Nuclei (%)", "setting": "U2OS; [2]", "value": "51% and 63%"},
      {"measurement": "Population Hoechst High Intensity Objects (%)", "setting": "U2OS; [2]", "value": 0, "unit": "%"},
      {"measurement": "Population Membrane Permeable-Phenotype (%)", "setting": "U2OS; [2]", "value": "82% and 75%"},
      {"measurement": "Population Mitochondria Different-Phenotype (%)", "setting": "U2OS; [2]", "value": "82% and 72%"},
      {"measurement": "Population Normal (%)", "setting": "U2OS; [2]", "value": 100, "unit": "%"},
      {"measurement": "Population Pyknosed Nuclei (%)", "setting": "U2OS; [2]", "value": "15% and 28%"},
      {"measurement": "Population Tubulin-Different-Phenotype (%)", "setting": "U2OS; [2]", "value": "100% and 98%"},
      {"measurement": "Population Apoptotic (%)", "setting": "U2OS; [3]", "value": "69% and 89%"},
      {"measurement": "Population Healthy Nuclei (%)", "setting": "U2OS; [3]", "value": "52% and 66%"},
      {"measurement": "Population Hoechst High Intensity Objects (%)", "setting": "U2OS; [3]", "value": "2% and 0%"},
      {"measurement": "Population Membrane Permeable-Phenotype (%)", "setting": "U2OS; [3]", "value": "40% and 46%"},
      {"measurement": "Population Mitochondria Different-Phenotype (%)", "setting": "U2OS; [3]", "value": "52% and 59%"},
      {"measurement": "Population Mitotic Cells (%)", "setting": "U2OS; [3]", "value": "30% and 10%"},
      {"measurement": "Population Normal (%)", "setting": "U2OS; [3]", "value": "97% and 100%"},
      {"measurement": "Population Pyknosed Nuclei (%)", "setting": "U2OS; [3]", "value": "27% and 30%"},
      {"measurement": "Population Tubulin-Different-Phenotype (%)", "setting": "U2OS; [3]", "value": "92% and 65%"},
      {"measurement": "Population Apoptotic (%)", "setting": "U2OS; [4]", "value": "94% and 90%"},
      {"measurement": "Population Healthy Nuclei (%)", "setting": "U2OS; [4]", "value": "15% and 28%"},
      {"measurement": "Population Hoechst High Intensity Objects (%)", "setting": "U2OS; [4]", "value": "2% and 1%"},
      {"measurement": "Population Membrane Permeable-Phenotype (%)", "setting": "U2OS; [4]", "value": "100% and 80%"},
      {"measurement": "Population Mitochondria Different-Phenotype (%)", "setting": "U2OS; [4]", "value": "66% and 72%"},
      {"measurement": "Population Mitotic Cells (%)", "setting": "U2OS; [4]", "value": "5% and 9%"},
      {"measurement": "Population Normal (%)", "setting": "U2OS; [4]", "value": "97% and 98%"},
      {"measurement": "Population Pyknosed Nuclei (%)", "setting": "U2OS; [4]", "value": "44% and 62%"},
      {"measurement": "Population Tubulin-Different-Phenotype (%)", "setting": "U2OS; [4]", "value": "100% and 97%"}
    ]}
  ]
}
